Laboratory results from ChEMBL document CHEMBL3792273, “Synthesis and pharmacological evaluation of mono-arylimidamides as antileishmanial agents” (Bioorg Med Chem Lett, 2016).

Key:
[1] = Selectivity index, ratio of IC50 for cytotoxic activity against mouse J774 cells to IC50 for antileishmanial activity against Leishmania amazonensis amastigotes; assay type: toxicity, cell-based; conditions: read-out: Ratio IC50
[2] = Selectivity index, ratio of IC50 for cytotoxic activity against mouse J774 cells to IC50 for antileishmanial activity against Leishmania donovani; assay type: toxicity, cell-based; conditions: read-out: Ratio IC50
Mus musculus = test: Toxicity in BALB/c mouse assessed as drug tolerance at 30 mg/kg/day, ip for 5 days; assay type: organism-based; conditions: in vivo, 120 h
Method in brief: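 Compound was dissolved in water and injected i.p. into healthy, uninfected BALB/c mice at 30 mg/kg/day once daily for 5 consecutive days to assess in vivo tolerability.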

[3] = Drug level in BALB/c mouse liver at 40 mg/kg, po administered as single dose after 1 hr; assay type: ADME, organism-based; conditions: read-out: Drug uptake
Method in brief: (§1)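 Mice received a single oral dose of 100 μmol/kg (40 mg/kg). Compound levels in plasma, liver, spleen and kidney were measured at 1, 2 and 24 h post-dose and reported as concentrations. Values are means ± standard errors of triplicate determinations.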

[4] = Drug level in BALB/c mouse spleen at 40 mg/kg, po administered as single dose after 1 hr; assay type: ADME, organism-based; conditions: read-out: Drug uptake; method in brief: as §1
[5] = Drug level in BALB/c mouse plasma at 40 mg/kg, po administered as single dose after 1 hr; assay type: ADME, organism-based; method in brief: as §1
[6] = Drug level in BALB/c mouse plasma at 40 mg/kg, po administered as single dose after 24 hrs; assay type: ADME, organism-based; method in brief: as §1
[7] = Drug level in BALB/c mouse spleen at 40 mg/kg, po administered as single dose after 24 hrs; assay type: ADME, organism-based; conditions: read-out: Drug uptake; method in brief: as §1
[8] = Drug level in BALB/c mouse liver at 40 mg/kg, po administered as single dose after 24 hrs; assay type: ADME, organism-based; conditions: read-out: Drug uptake; method in brief: as §1
Leishmania amazonensis [9] = test: Antileishmanial activity against beta-lactamase expressing Leishmania amazonensis amastigotes overnight infected in CD1 mouse macrophages incubated for 72 hrs by nitrocefin dye based assay in presence of posaconazole; assay type: functional, organism-based
Leishmania amazonensis [10] = test: Antileishmanial activity against Leishmania amazonensis infected in mouse peritoneal macrophages after 72 hrs using 2 hrs parasite exposed mouse peritoneal macrophages

Structure (SMILES)	selectivity ratio [1]	selectivity ratio [2]	Activity (Mus musculus)	other results
COc1ccc(-n2cc(-c3ccc(NC(=N)c4ccccn4)cc3OC(C)C)nn2)cc1	5.5	10	–	–
CC(C)Oc1cc(NC(=N)c2ccccn2)ccc1-c1cnc(-c2ccccc2)o1	41	24	–	–
CC(C)Oc1cc(NC(=N)c2ccccn2)ccc1-c1ccc(-c2ccccc2)o1.CS(=O)(=O)O	≥ 25	≥ 25	Non-toxic	concentration at 1 h [3]: 12600 nM; concentration at 1 h [4]: 4700 nM; concentration at 1 h [5]: 1900 nM; concentration at 24 h [6]: 140 nM; concentration at 24 h [7]: 600 nM; concentration at 24 h [8]: 600 nM; IC50 (Leishmania amazonensis [9]): 55 nM
CC(C)Oc1cc(NC(=N)c2ccccn2)ccc1-c1ccc(-c2ccccc2)s1	3	3.1	–	–
CC(C)Oc1cc(NC(=N)c2ncccn2)ccc1-c1ccc(-c2ccccc2)o1	18	27	–	–
CC(C)Oc1cc(NC(=N)c2ccccn2)ccc1-c1ccc(-c2ccco2)o1.Cl	≥ 25	≥ 25	Non-toxic	–
CS(=O)(=O)O.N=C(Nc1ccc(-c2ccc(-c3ccccc3)o2)c(OC2CCCC2)c1)c1ccccn1	≥ 25	≥ 25	Non-toxic	–
CC[C@@H]([C@H](C)O)n1ncn(-c2ccc(N3CCN(c4ccc(OC[C@@H]5CO[C@@](Cn6cncn6)(c6ccc(F)cc6F)C5)cc4)CC3)cc2)c1=O [POSACONAZOLE]	–	–	–	IC50 (Leishmania amazonensis [10]): 1600 nM
